Laboratory results reported in ChEMBL document CHEMBL3045132, “Synthesis and antiviral activity of novel chiral cyanoacrylate derivatives” (2005).

Key:
Format in all cases: functional
A-431 = assay: Antiproliferative activity against Homo sapiens (human) A431 cells at 5 uM measured after 72 hr by MTT assay; conditions: A-431, 72 h
Procedure, shortened: (§1)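 Cells plated at 3 × 10³/well in F-12 (PC3) or RPMI 1640 (A431) with 10% fetal bovine serum; compounds dissolved in DMSO, diluted in medium, exposed 72 h; vehicle control 0.1% DMSO. MTT cleavage to formazan read at 550 nm. Inhibition rate (%) = (A1 − A2)/A1 × 100, A1 untreated and A2 treated mean optical density; values as mean ± s.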

PC-3 = assay: Antiproliferative activity against Homo sapiens (human) PC3 cells at 5 uM measured after 72 hr by MTT assay; conditions: PC-3, 72 h; procedure, shortened: as §1
Echinochloa crus-galli [1] = assay: Herbicidal activity against Echinochloa crus-galli (barnyard grass) assessed as inhibition effect at 1500 g/ha sprayed to the stem and leaves after seed germination
Procedure, shortened: (§2)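 Post-emergence: compounds sprayed onto stems and leaves after seed germination; equal amount of water sprayed as control. Aerial tissue fresh weight measured 10 days after treatment; activity expressed as percent inhibition of aerial fresh weight.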

Echinochloa crus-galli [2] = assay: Herbicidal activity against Echinochloa crus-galli (barnyard grass) assessed as inhibition effect at 1500 g/ha sprayed soil immediately after seed planting
Procedure, shortened: (§3)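 Pre-emergence: compounds sprayed onto soil immediately after seed planting; equal amount of water sprayed as control. Aerial tissue fresh weight measured 10 days after treatment; activity expressed as percent inhibition of aerial fresh weight.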

Amaranthus retroflexus [3] = assay: Herbicidal activity against Amaranthus retroflexus assessed as inhibition effect at 1500 g/ha sprayed to the stem and leaves after seed germination; procedure, shortened: as §2
Amaranthus retroflexus [4] = assay: Herbicidal activity against Amaranthus retroflexus assessed as inhibition effect at 1500 g/ha sprayed soil immediately after seed planting; procedure, shortened: as §3
[5] = tested on: Brassica rapa subsp. oleifera; assay: Herbicidal activity against Brassica rapa subsp. oleifera assessed as inhibition effect at 1500 g/ha sprayed to the stem and leaves after seed germination; procedure, shortened: as §2
[6] = tested on: Brassica rapa subsp. oleifera; assay: Herbicidal activity against Brassica rapa subsp. oleifera assessed as inhibition effect at 1500 g/ha sprayed soil immediately after seed planting; procedure, shortened: as §3
Tobacco mosaic virus [7] = assay: Antiviral activity against Tobacco mosaic virus (TMV) inoculated in whole leaves of Nicotiana tabacum L. assessed as curative effect measured as local lesion number at 500 mg/l after 3 to 4 days
Procedure, shortened: (§4)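 Same-age N. tabacum L. leaves dipped-inoculated over the whole leaf with TMV at 6 × 10^-3 mg/mL, then washed with water and dried. Compound solution smeared on left half, solvent on right half as control. Local lesions counted 3-4 days after inoculation; three repetitions. Inhibition (%) calculated from control versus treated average lesion numbers.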

Tobacco mosaic virus [8] = assay: Antiviral activity against Tobacco mosaic virus (TMV) inoculated in left side of Nicotiana tabacum L. leaves assessed as inhibition of local lesion number at 500 mg/l measured after 3 to 4 days
Procedure, shortened: (§5)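 Half-leaf test on Nicotiana tabacum L.: TMV mixed with an equal volume of compound solution for 30 min, then inoculated on the left half-leaf; right half received virus plus solvent as control. Local lesions counted 3-4 days after inoculation; three repetitions. Inhibition (%) = (control lesions − treated lesions)/control lesions.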

Tobacco mosaic virus [9] = assay: Antiviral activity against Tobacco mosaic virus (TMV) inoculated in whole leaves of Nicotiana tabacum L. assessed as curative effect measured as local lesion number at 50 mg/l after 3 to 4 days; procedure, shortened: as §4
Tobacco mosaic virus [10] = assay: Antiviral activity against Tobacco mosaic virus (TMV) inoculated in left side of Nicotiana tabacum L. leaves assessed as inhibition of local lesion number at 50 mg/l measured after 3 to 4 days; procedure, shortened: as §5

Row | Compound | inhibition at 5 µM (A-431) [%] | inhibition at 5 µM (PC-3) [%] | inhibition at 1500 g/ha (Echinochloa crus-galli [1]) [%] | inhibition at 1500 g/ha (Echinochloa crus-galli [2]) [%] | inhibition at 1500 g/ha (Amaranthus retroflexus [3]) [%] | inhibition at 1500 g/ha (Amaranthus retroflexus [4]) [%] | inhibition at 1500 g/ha [5] [%] | inhibition at 1500 g/ha [6] [%] | inhibition at 500 µg/mL (Tobacco mosaic virus [7]) [%] | inhibition at 500 µg/mL (Tobacco mosaic virus [8]) [%] | inhibition at 50 µg/mL (Tobacco mosaic virus [9]) [%] | inhibition at 50 µg/mL (Tobacco mosaic virus [10]) [%]
1 | CCOC(=O)/C(C#N)=C(/Nc1ccc(C(F)(F)F)cc1)N[C@H](C)c1ccccc1 | 43.1 | 59.4 | 2.86 | 11.4 | 0 | 0 | 0 | 16.1 | 39.1 | 28.9 | – | –
2 | CCOC(=O)/C(C#N)=C(/Nc1ccc(C(F)(F)F)cc1)N[C@@H](C)c1ccccc1 | 39.9 | 49.1 | 5.71 | 10 | 0 | 10.5 | 30.5 | 21.4 | 15.2 | 6.1 | – | –
3 | CCOC(=O)/C(C#N)=C(/Nc1ccc(Br)cc1)N[C@H](C)c1ccccc1 | 16.1 | 1.5 | 0 | 4.29 | 0 | 0 | 10.9 | 5.38 | 12.3 | 53.4 | – | –
4 | CCOC(=O)/C(C#N)=C(/Nc1ccc(Br)cc1)N[C@@H](C)c1ccccc1 | 19.3 | 24.7 | 34.3 | 10 | 0 | 0 | 35.3 | 1.29 | 3.4 | 0 | – | –
5 | CCOC(=O)/C(C#N)=C(/Nc1ccc([N+](=O)[O-])cc1)N[C@H](C)c1ccccc1 | 23.6 | 2.9 | 0 | 18.6 | 0 | 0 | 17.2 | 21.4 | 43.1 | 89.1 | – | –
6 | CCOC(=O)/C(C#N)=C(/Nc1ccc([N+](=O)[O-])cc1)N[C@@H](C)c1ccccc1 | 18.1 | 0.7 | 13.3 | 14.3 | 0 | 0 | 32.1 | 25 | 13.1 | 5.3 | – | –
7 | CCOC(=O)/C(C#N)=C(/NNC(=O)c1cc(OC)c(OC)c(OC)c1)N[C@H](C)c1ccccc1 | 25.1 | 32.1 | 7.62 | 5.71 | 0 | 26.3 | 3.13 | 0 | 26.7 | 46.4 | – | –
8 | CCOC(=O)/C(C#N)=C(/NNC(=O)c1cc(OC)c(OC)c(OC)c1)N[C@@H](C)c1ccccc1 | 29.4 | 3.2 | 0 | 7.14 | 0 | 10.5 | 18.8 | 0 | 12.1 | 7.5 | – | –
9 | COc1ccc2c3c(c4cc(OC)c(OC)cc4c2c1)C[C@H]1CCCN1C3 [(-)-ANTOFINE] | – | – | – | – | – | – | – | – | – | – | 29.2 | 14
10 | O=c1[nH]cc(F)c(=O)[nH]1 [FLUOROURACIL] | 30.7 | 41.1 | – | – | – | – | – | – | – | – | – | –
11 | CNCC(=O)N[C@@H](CO)C(=O)N[C@H]1[C@H](O)[C@@H](O)[C@H](n2ccc(N)nc2=O)O[C@@H]1C(N)=O [NINGNANMYCIN] | – | – | – | – | – | – | – | – | 28.9 | 88.9 | – | –
